Experimental findings from ChEMBL document CHEMBL4049431 (J Med Chem, 2017) are described below.

pEC50: −log10 of the molar value. The source made the active and inactive calls.

Series [1] addresses T1, Kappa-type opioid receptor (Homo sapiens, UniProt P41145). Description: Agonist activity at human kappa-type opioid receptor expressed in CHO-K1 cells assessed as forskolin-induced cAMP accumulation after 30 mins in presence of forskolin by luminescence-based HitHunter cAMP assay. In kind it is functional, cell-based. The method in brief:
(§1)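 CHO-K1 cells expressing the receptor were kept at 37 °C in 5% CO2. cAMP data were normalized to vehicle and forskolin-only controls. Each compound was run in triplicate in parallel assays in ≥2 independent experiments. EC50 and Emax came from sigmoidal nonlinear regression and were averaged across experiments as mean ± SEM.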

The target in series [2] is T1, Kappa-type opioid receptor. The experiment in a line: Agonist activity at human kappa-type opioid receptor expressed in CHO-K1 cells assessed as forskolin-induced cAMP accumulation up to 10 uM after 30 mins in presence of forskolin by luminescence-based HitHunter cAMP assay. In kind it is functional, cell-based. The method in brief:
as §1

Series [3] has as its target Delta-type opioid receptor (Homo sapiens) (UniProt P41143). The experiment in a line: Agonist activity at human delta-type opioid receptor expressed in CHO-K1 cells assessed as forskolin-induced cAMP accumulation up to 10 uM after 30 mins in presence of forskolin by luminescence-based HitHunter cAMP assay. Type of series: functional, cell-based. The method, boiled down:
as §1

In series [4] the target is Mu-type opioid receptor (Homo sapiens) (UniProt P35372). The experiment in a line: Agonist activity at human mu-type opioid receptor expressed in CHO-K1 cells assessed as forskolin-induced cAMP accumulation up to 10 uM after 30 mins in presence of forskolin by luminescence-based HitHunter cAMP assay. In kind it is functional, cell-based. The method, boiled down:
as §1

Series [5] in a line: Metabolic stability in IGS Sprague-Dawley rat liver microsomes assessed as CYP450-mediated oxidative metabolism at 10 uM measured at 2.5 hrs in presence of NADPH by LC-MS analysis. Type of series: ADME. The method in brief:
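Rat liver microsomes (0.25 mg/mL) in 50 mM potassium phosphate with 2 mM MgCl2, pH 7.4, were prewarmed to 37 °C. Compound (10 μM final) and NADPH (1 mM final) were added. Samples were quenched in MeCN with 1% formic acid containing tolbutamide, centrifuged and analysed by LCMS.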

Series [6] has as its system Liver. Description: Metabolic stability in IGS Sprague-Dawley rat liver microsomes at 10 uM measured at 2.5 hrs in absence of NADPH by LC-MS analysis. Type of series: ADME, microsome. The method, boiled down:
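Incubation used rat liver microsomes (0.25 mg/mL) in 50 mM potassium phosphate, 2 mM MgCl2, pH 7.4, at 37 °C, with 10 μM compound final and buffer in place of NADPH. Samples were quenched in MeCN/1% formic acid with tolbutamide, then quantified by LCMS.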

Series [7] relates to Mus musculus. The experiment in a line: Analgesic activity in B6-SJL mouse assessed as increase in tail withdrawal latency at 2 mg/kg, ip measured up to 10 to 30 mins by warm water tail withdrawal assay. In kind it is functional, organism-based. The method, boiled down:
(§2)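 Adult male mice (25−35 g) were habituated to restrainers over four days. Drug or vehicle (DMSO:Tween-80:saline 2:1:7) was given ip. One-third of the tail was immersed in 50 °C water, with a 10 s cutoff. Baseline was the mean of three latencies. Readings were taken at 5–120 min. %MPE was calculated against pretreatment latency; n = 8−9 per group.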

Series [8] relates to Mus musculus. The experiment in a line: Analgesic activity in sc dosed B6-SJL mouse assessed as increase in tail withdrawal latency measured 30 mins post each dose by warm water tail withdrawal assay. In kind it is functional. The following applies: 0.5 h. The method, boiled down: (§3)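 Vehicle was DMSO:Tween-80:saline 2:1:7. Tail-withdrawal latency in 50 °C water (10 s cutoff) was recorded 30 min after each dose.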

Series [9] deals with Mus musculus. The experiment in a line: Analgesic activity in B6-SJL mouse assessed as increase in tail withdrawal latency at 0.3 to 10 mg/kg, sc measured 30 mins post each dose by warm water tail withdrawal assay. Type of series: functional. The following applies: 0.5 h. The method, boiled down: as §3
Series [10] relates to Mus musculus. The experiment in a line: Analgesic activity in formalin-induced B6-SJL mouse pain model assessed as inhibition of nociceptive response at 2 mg/kg, ip preincubated for 10 mins followed by formalin injection measured at 10 mins. Type of series: functional, organism-based. The method, boiled down:
(§4)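 Mice habituated to the test box received agonist ip in DMSO:Tween-80:saline (2:1:7). Ten min later, 20 μL of 2% formalin was injected intradermally into the right hind footpad. Video ran for 60 min, scored every 5 s (weight-bearing scale 0–3) by a blinded analyst and averaged per 5 min.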

In series [11] the test system is Mus musculus. Description: Analgesic activity in formalin-induced B6-SJL mouse pain model assessed as inhibition of nociceptive response at 2 mg/kg, ip preincubated for 10 mins followed by formalin injection measured at 10 mins in presence of kappa-type opioid receptor antagonist nor-BNI. Type of series: functional, organism-based. The method, boiled down: (§5)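 nor-BNI (10 mg/kg, sc) was given 24 h before ip agonist (DMSO:Tween-80:saline 2:1:7). After 10 min, 20 μL of 2% formalin was injected intradermally into the right hind paw.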

For series [12], the system named is Mus musculus. Description: Analgesic activity in formalin-induced B6-SJL mouse pain model assessed as inhibition of nociceptive response AUC at 2 mg/kg, ip preincubated for 10 mins followed by formalin injection measured up to 15 mins. Type of series: functional, organism-based. The method in brief:
as §4

The test system of series [13] is Mus musculus. The experiment in a line: Analgesic activity in formalin-induced B6-SJL mouse pain model assessed as inhibition of inflammatory response AUC at 2 mg/kg, ip preincubated for 10 mins followed by formalin injection measured at 15 to 60 mins. In kind it is functional, organism-based. The method in brief: as §4
Series [14] relates to Mus musculus. The experiment in a line: Antiinflammatory activity in B6-SJL mouse assessed as reduction in formalin-induced paw edema at 2 mg/kg, ip preincubated for 10 mins followed by formalin injection measured at 60 mins. In kind it is functional, organism-based. The method, boiled down: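 Right hind paw height, width and depth were measured by calipers before ip drug or vehicle (DMSO:Tween-80:saline 2:1:7). Intradermal 2% formalin (20 μL) followed 10 min later, and measurements were repeated at 60 min. One-way ANOVA with Bonferroni tests; n = 7 per group.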

Series [15] has as its system Mus musculus. The experiment in a line: Analgesic activity in formalin-induced B6-SJL mouse pain model assessed as inhibition of inflammatory response at 2 mg/kg, ip preincubated for 10 mins followed by formalin injection measured at 20 to 45 mins. Type of series: functional, organism-based. The method, boiled down: as §4
In series [16] the test system is Mus musculus. The experiment in a line: Analgesic activity in formalin-induced B6-SJL mouse pain model assessed as inhibition of inflammatory response at 2 mg/kg, ip preincubated for 10 mins followed by formalin injection measured at 20 to 45 mins in presence of kappa-type opioid receptor antagonist nor-BNI. Type of series: functional, organism-based. The method in brief: as §5

The subject of series [17] is Mus musculus. Description: Analgesic activity in formalin-induced B6-SJL mouse pain model assessed as inhibition of nociceptive response AUC at 2 mg/kg, ip preincubated for 10 mins followed by formalin injection measured up to 15 mins in presence of kappa-type opioid receptor antagonist nor-BNI. Type of series: functional, organism-based. The method in brief:
as §5

Series [18] has as its system Mus musculus. The experiment in a line: Analgesic activity in formalin-induced B6-SJL mouse pain model assessed as inhibition of inflammatory response AUC at 2 mg/kg, ip preincubated for 10 mins followed by formalin injection measured at 15 to 60 mins in presence of kappa-type opioid receptor antagonist nor-BNI. In kind it is functional, organism-based. The method in brief:
as §5

The subject of series [19] is Mus musculus. Description: Analgesic activity in B6-SJL mouse assessed as increase in tail withdrawal latency at 2 mg/kg, ip measured up to 5 to 30 mins by warm water tail withdrawal assay. Type of series: functional, organism-based. The method, boiled down: as §2
The subject of series [20] is Mus musculus. Description: Analgesic activity in formalin-induced B6-SJL mouse pain model assessed as inhibition of nociceptive response at 2 mg/kg, ip preincubated for 10 mins followed by formalin injection measured at 5 to 10 mins. In kind it is functional, organism-based. The method in brief: as §4
Series [21] relates to Mus musculus. The experiment in a line: Analgesic activity in formalin-induced B6-SJL mouse pain model assessed as inhibition of inflammatory response at 2 mg/kg, ip preincubated for 10 mins followed by formalin injection measured at 20 to 50 mins. Type of series: functional, organism-based. The method in brief: as §4

Sequence of Delta-type opioid receptor (Homo sapiens) (P41143 whole entry): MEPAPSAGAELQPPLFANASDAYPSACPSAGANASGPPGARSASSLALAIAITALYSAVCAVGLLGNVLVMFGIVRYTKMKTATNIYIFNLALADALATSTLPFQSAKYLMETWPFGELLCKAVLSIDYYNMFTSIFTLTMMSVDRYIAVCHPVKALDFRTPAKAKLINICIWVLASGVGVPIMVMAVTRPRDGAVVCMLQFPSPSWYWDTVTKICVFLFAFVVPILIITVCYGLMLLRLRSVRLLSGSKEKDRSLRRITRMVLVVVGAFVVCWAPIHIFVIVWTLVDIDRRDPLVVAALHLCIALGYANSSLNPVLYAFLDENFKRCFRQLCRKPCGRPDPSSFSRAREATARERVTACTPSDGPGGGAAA
T1 sequence (P41145 whole entry): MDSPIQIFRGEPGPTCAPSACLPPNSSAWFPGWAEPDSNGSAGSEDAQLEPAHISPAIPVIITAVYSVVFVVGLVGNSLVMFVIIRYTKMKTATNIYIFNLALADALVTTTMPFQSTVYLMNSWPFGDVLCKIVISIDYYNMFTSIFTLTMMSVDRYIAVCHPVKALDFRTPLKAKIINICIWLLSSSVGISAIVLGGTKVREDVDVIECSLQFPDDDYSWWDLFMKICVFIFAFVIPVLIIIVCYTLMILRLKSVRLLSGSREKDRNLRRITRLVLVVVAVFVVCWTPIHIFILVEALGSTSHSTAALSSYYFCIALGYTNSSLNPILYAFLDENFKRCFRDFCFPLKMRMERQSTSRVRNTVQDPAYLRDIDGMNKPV
Sequence of Mu-type opioid receptor (Homo sapiens) (P35372 whole entry): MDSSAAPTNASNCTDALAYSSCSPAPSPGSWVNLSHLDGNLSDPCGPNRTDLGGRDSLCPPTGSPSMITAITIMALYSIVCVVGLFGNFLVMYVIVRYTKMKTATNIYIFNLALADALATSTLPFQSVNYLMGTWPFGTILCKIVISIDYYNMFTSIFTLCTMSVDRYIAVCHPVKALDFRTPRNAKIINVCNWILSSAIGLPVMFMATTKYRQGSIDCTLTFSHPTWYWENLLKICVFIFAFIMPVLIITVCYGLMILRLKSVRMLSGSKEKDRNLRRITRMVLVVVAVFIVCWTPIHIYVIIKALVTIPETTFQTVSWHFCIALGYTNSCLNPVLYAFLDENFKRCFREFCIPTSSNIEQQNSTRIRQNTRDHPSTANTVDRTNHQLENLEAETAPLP

For the molecule `COC(=O)[C@H]1[C@](C)([C@@H](CC(OC)OC)C(=O)OC)CC[C@H]2C(=O)O[C@H](c3ccoc3)C[C@]12C`, the pEC50 in series [1] was 7.93. In addition, the Emax in series [2] turned out to be 100%; in series [3], 0%; in series [4] it was 0%.

On to `COC(=O)[C@H]1[C@](C)([C@@H](CCO)C(=O)OC)CC[C@H]2C(=O)O[C@H](c3ccoc3)C[C@]12C`, for which the pEC50 in series [1] is below 5.00. In series [2], the Emax is 0%.

In the case of `COC(=O)[C@@H]1C[C@]2(CCC(=O)O2)C(=O)[C@H]2[C@@]1(C)CC[C@H]1C(=O)O[C@H](c3ccoc3)C[C@]21C`, the pEC50 in series [1] was 9.22. Moreover, the maximum response (Emax) in series [2] was found to be 100%; in series [3] it was 0%; in [4] it was 0%; in [9], 62.4%. The Stability entry in series [5] and in series [6] was “Stable” in each case. In series [7], the outcome was Active. The ED50 in series [8] amounted to 0.759 mg/kg. For the same molecule, the inhibition entry in series [10], in [12], in [13], in [14] and in series [15] was “Active” in each case. In addition, the inhibition result in series [11], in series [16], in series [17] and in series [18] was “inactive” throughout.

In the case of `COC(=O)[C@H]1[C@](C)([C@@H](CC=O)C(=O)OC)CC[C@H]2C(=O)O[C@H](c3ccoc3)C[C@]12C`, the pEC50 in [1] was 7.52. Also, the Emax is 100% in [2], 0% in series [3] and 0% in series [4].

Take `COC(=O)[C@@H]1CCC(=O)[C@H]2[C@@]1(C)CC[C@H]1C(=O)O[C@H](c3ccoc3)C[C@]21C`: in series [1], the pEC50 is below 5.00. Moreover, the Emax in [2] was 0%.

`COC(=O)[C@@H]1C[C@H](OC(C)=O)C(=O)[C@H]2[C@@]1(C)CC[C@H]1C(=O)O[C@H](c3ccoc3)C[C@]21C` [SALVINORIN A]: the Emax is 0% in [3], 0% in [4] and 100% in series [9]. Further, the Stability entry in series [5] and in series [6] was “Stable” each time. Moreover, the result in [19] was Active. Moreover, the ED50 in series [8] was 1.28 mg/kg. Further, the inhibition result in series [20], in series [12], in series [13], in series [14] and in series [21] was “Active” in each case.

As to `COC(=O)[C@@H]1CC(=O)C(O)=C2[C@@]1(C)CC[C@H]1C(=O)O[C@H](c3ccoc3)C[C@]21C`, the pEC50 in [1] was below 5.00. The Emax in series [2] amounted to 0%.

Consider `COC(=O)[C@H]1[C@](C)([C@@H](CC(=O)O)C(=O)OC)CC[C@H]2C(=O)O[C@H](c3ccoc3)C[C@]12C`, for which the pEC50 in [1] was below 5.00. The Emax in [2] was 0%.

As to `COC(=O)[C@H]1[C@](C)([C@@H](CCOC(C)=O)C(=O)OC)CC[C@H]2C(=O)O[C@H](c3ccoc3)C[C@]12C`, the pEC50 in series [1] was 7.89. The Emax in series [2] was 100%; in series [3] it was 0%; in series [4] it was 0%.

Consider `COC(=O)[C@@H]1C[C@H](O)C(=O)[C@H]2[C@@]1(C)CC[C@H]1C(=O)O[C@H](c3ccoc3)C[C@]21C`, for which the Emax came out at 100% in [2], 0% in [3] and 0% in [4].
